Screening results deposited in PubChem BioAssay by The Scripps Research Institute Molecular Screening Center.
HTRA1 inhibitor = blocks human HTRA1 serine peptidase | Q92743 | recombinant HTRA1, FP-rhodamine activity-based probe, fluorescence polarization | inhibition, % at 5.96 µM | actives 0.5% (n = 340,000); in the data active means inhibition above about 36%
TCR-CD3 inh = blocks the human TCR-CD3 interaction; inhibition, % at 9.4 µM; actives 0.37% (n = 360,000); AID 651800; TAMRA-labeled TCR probe fluorescence, biochemical; in the data active means inhibition above about 19%;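 further: recombinant mutant TCR 2C K166C tagged with TAMRA read by polarization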
mABHD4 FP = inhibits mouse alpha/beta hydrolase domain 4; purified mABHD4, FP-Rh probe fluorescence polarization; Q8VD66; inhibition, % at 8.92 µM; actives 0.54% (n = 370,000);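 active means inhibition exceeding the mean over every tested compound plus 3 SD, cut at about 30% in these data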
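system = mouse ABHD4 enzyme, wild type | medium = HEPES pH 7.0, NaCl, Pluronic buffer | also added = FP-Rh probe | incubation = Enzyme–compound pre-incubation 45 min, then probe 60 min, both 25 °C | technique = fluorescence polarization, excitation 525 nm, emission 598 nm, BODIPY TMR filters | controls = S159A mutant high control, sample median low control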
DAGLB inhibitor = blocks human DAGLB lipase activity; Q8NCG7; HEK293T DAGLB membrane lysate, EnzChek fluorogenic substrate; inhibition, % at 5.17 µM; actives 0.059% (n = 340,000); in the data active means inhibition above about 34%
Target sequence (Q8NCG7 whole entry, looked up): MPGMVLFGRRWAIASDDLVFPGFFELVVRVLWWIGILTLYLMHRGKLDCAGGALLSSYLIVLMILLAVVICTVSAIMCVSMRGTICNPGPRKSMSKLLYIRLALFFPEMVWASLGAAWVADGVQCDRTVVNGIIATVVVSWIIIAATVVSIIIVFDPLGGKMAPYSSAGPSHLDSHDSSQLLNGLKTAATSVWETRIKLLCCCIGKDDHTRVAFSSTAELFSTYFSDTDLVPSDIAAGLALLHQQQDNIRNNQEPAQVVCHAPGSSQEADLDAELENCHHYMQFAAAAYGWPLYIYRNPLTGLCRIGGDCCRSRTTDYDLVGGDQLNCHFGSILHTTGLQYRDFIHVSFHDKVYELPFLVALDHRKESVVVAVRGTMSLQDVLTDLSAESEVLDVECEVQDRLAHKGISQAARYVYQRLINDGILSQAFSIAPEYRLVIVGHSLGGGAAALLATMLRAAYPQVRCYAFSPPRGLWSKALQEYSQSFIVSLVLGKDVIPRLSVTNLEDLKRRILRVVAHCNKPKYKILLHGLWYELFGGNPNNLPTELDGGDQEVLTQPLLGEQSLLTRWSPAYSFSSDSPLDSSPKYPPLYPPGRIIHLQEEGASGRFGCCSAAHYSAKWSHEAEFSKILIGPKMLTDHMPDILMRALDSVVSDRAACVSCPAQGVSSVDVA
SIAE primary = blocks human sialic acid acetylesterase | actives 0.69% (n = 370,000) | SIAE FP-Rh probe binding, fluorescence polarization | inhibition, % at 9.66 µM;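 active means inhibition above a cutoff: mean of compounds within the control limits plus 3 SD of those, cut at about 17% in these data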
mABHD4 conf = ABHD4 (mouse) inhibition, FP confirmation | actives 55% (n = 1,800) | inhibition, % at 8.92 µM | purified mABHD4, FP-Rh probe fluorescence polarization | shares compounds with mABHD4 FP;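 active means mean inhibition across replicates above the hit cutoff set in the primary screen, cut at about 30% in these data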
SIAE inh conf = confirmation of human SIAE inhibitors | inhibition, % at 9.66 µM | actives 13% (n = 2,300) | SIAE FP-Rh activity-based probe, fluorescence polarization | AID 1117263 | shares compounds with SIAE primary;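 active means mean inhibition of the replicates above the hit cutoff set in the primary screen, cut at about 17% in these data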;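 further: inhibitors lower polarization as more probe stays unbound to SIAE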
Large screens that a line does not name were inactive (follow-up assays come after a bar, where shown); ! = not confirmed by another sample. Rows were chosen to be rich in hits. Some 1.5% of all compounds tested hit in one or more screens of this group.

O=C(Nc1cccc([N+](=O)[O-])c1)NC1CCCCN(Cc2ccc(Cl)cc2)C1=O (configuration not stated)	none (no result: HTRA1 inhibitor, TCR-CD3 inh, DAGLB inhibitor)
CC(=O)c1ccc2c(c1)C1C=CCC1C(c1ccc(S(=O)(=O)N3CCOCC3)cc1)N2 (configuration not stated)	SIAE primary 18 | SIAE inh conf inactive
COC(=O)[C@@]12CCCCC=C1N(CCc1ccc(Cl)cc1)C(=O)[C@H]2CC(=O)NCC1CCCCC1	none (no result: HTRA1 inhibitor, TCR-CD3 inh, DAGLB inhibitor)
Nc1[nH]c(C(=O)c2ccc(Br)cc2)c(-c2ccc(Cl)cc2[N+](=O)[O-])c1C(=O)NCCc1c[nH]c2ccccc12	mABHD4 FP 40, SIAE primary 20 (no result: HTRA1 inhibitor, DAGLB inhibitor) | mABHD4 conf inactive | SIAE inh conf inactive
Oc1cccc2c(NC(=S)Nc3ccc(SC(F)F)cc3)cccc12	mABHD4 FP 40, SIAE primary 19 | mABHD4 conf inactive | SIAE inh conf inactive
CC1(C)OC(=O)C2=C(CC(CCc3ccccc3)OC2c2ccc(Cl)c(Cl)c2)O1 (configuration not stated)	none (no result: HTRA1 inhibitor, DAGLB inhibitor)
O=C(O)c1ccc(N/N=C/c2ccc(-c3ccc(Cl)cc3Cl)o2)cc1	mABHD4 FP 57, SIAE primary 18 | mABHD4 conf 67 | SIAE inh conf 20
O=C1CC(c2ccccc2)=NN1c1nc(-c2ccccc2)cs1	none
CC(NC(=O)c1ccccc1)C(=O)N/N=C/c1ccco1 (configuration not stated)	SIAE primary 18 | SIAE inh conf inactive
CCOC(=O)N(C)C[C@@H]1OCc2cn(nn2)CCCC(=O)N([C@H](C)CO)C[C@H]1C	none (no result: HTRA1 inhibitor, DAGLB inhibitor)
COc1cccc(C(=O)C2CCCN(Cc3cn(CC(N)=O)c4ccccc34)C2)c1 (configuration not stated)	SIAE primary 19 | SIAE inh conf inactive
CC(C)(C)C(=O)N1CCN(c2nc3ccc(Cl)cc3s2)CC1	SIAE primary 18 | SIAE inh conf inactive
COc1ccc(S(=O)(=O)Nc2ccc3c(c2)C(=O)N([C@H](C)CO)C[C@H](C)[C@H](CN(C)C(=O)Nc2ccc(F)cc2)OCCCC[C@@H](C)O3)cc1	none (no result: HTRA1 inhibitor, DAGLB inhibitor)
CCCNC(=O)Nc1ccc2c(c1)C(=O)N(C)[C@H]1CC[C@@H](CC(=O)OC)O[C@H]1CO2	none (no result: HTRA1 inhibitor, TCR-CD3 inh, DAGLB inhibitor)
CNC(=O)C[C@@H]1C(=O)N(C2CCCCC2)CC1(C)C	none
O=C(NC(=S)Nc1cccc2c(O)cccc12)c1ccccc1[N+](=O)[O-]	mABHD4 FP 48, SIAE primary 23 | mABHD4 conf inactive | SIAE inh conf inactive
CN(C(=S)NC(=O)C12CC3CC(CC(C3)C1)C2)c1ccc(O)cc1	mABHD4 FP 41, SIAE primary 18 | mABHD4 conf inactive | SIAE inh conf inactive
COC(=O)[C@]12C[C@H](CC(=O)NCc3ccccc3)C(=O)N(CCC3=CCCCC3)C1=C[C@H](C1CCCC1)O[C@@H]2C	none (no result: HTRA1 inhibitor, TCR-CD3 inh, DAGLB inhibitor)
CCOc1cc(/C=N/Nc2ccc(C(=O)O)cc2)ccc1OC(=O)c1ccccc1C	SIAE primary 26 | SIAE inh conf 31
COc1cccc(/C=N/NC(=O)c2cc3c(OC)ccc(OC)c3[nH]2)c1O	mABHD4 FP 37, SIAE primary 34 | mABHD4 conf 62 | SIAE inh conf inactive
Cc1cccc(NC(=S)N/N=C/c2c[nH]c3ccccc23)c1	SIAE primary 32 | SIAE inh conf 28
O=C(CNc1ccc2ccccc2c1)N/N=C/c1cc2ccccc2nc1Cl	SIAE primary 18 | SIAE inh conf inactive
COc1ccc(-c2c(Cc3ccccc3)nc(NC(=O)c3ccccc3F)n2C)cc1	SIAE primary 41 (no result: HTRA1 inhibitor, TCR-CD3 inh, DAGLB inhibitor) | SIAE inh conf inactive
Nc1[nH]c(C(=O)c2ccc(Cl)cc2)c(-c2ccc(Br)cc2)c1C(=O)NCCc1c[nH]c2ccccc12	none (no result: HTRA1 inhibitor, DAGLB inhibitor)
Oc1c(CN2CCOCC2)cc(CN2CCOCC2)c(O)c1O	none
C=CCn1c(O)c(C2=c3ccccc3=NC2=O)c2ccccc21	mABHD4 FP 38, SIAE primary 28 | mABHD4 conf 44 | SIAE inh conf inactive
CC(C)OC(=O)CSc1nnc(-c2ccccn2)n1C	SIAE primary 18 | SIAE inh conf inactive
O=C(NC(=S)Nc1cccc2c(O)cccc12)c1ccco1	mABHD4 FP 30, SIAE primary 17 | mABHD4 conf inactive | SIAE inh conf inactive
O=C(NN=Cc1cc(Cl)ccc1[N+](=O)[O-])c1cccc2ccccc12	none
O=C(CN1CCc2[nH]c3ccccc3c2C1)N1CCCCC1	none
COc1ccc(C(=O)c2[nH]c(N)c(C(=O)NCCc3c[nH]c4ccccc34)c2-c2ccc(Cl)cc2)cc1	none (no result: HTRA1 inhibitor, DAGLB inhibitor)
C=CCNc1nc(NCc2cccc(OC)c2)c2sc(-c3ccccc3)cc2n1	SIAE primary 20 (no result: HTRA1 inhibitor, DAGLB inhibitor) | SIAE inh conf inactive
COc1ccc(C(=O)c2[nH]c(N)c(C(=O)NCCc3c[nH]c4ccccc34)c2-c2ccc(Cl)c(F)c2)cc1	mABHD4 FP 34, SIAE primary 21 (no result: HTRA1 inhibitor, DAGLB inhibitor) | mABHD4 conf 37 | SIAE inh conf inactive
Nc1ccn([C@@H]2O[C@H](C(=O)N[C@H](Cc3ccccc3)C(=O)Nc3ccc4scnc4c3)[C@@H](O)[C@H]2O)c(=O)n1	none (no result: HTRA1 inhibitor, DAGLB inhibitor)
O=C1Cn2nnc(-c3ccccc3)c2C2c3cc(Br)ccc3CCN12 (configuration not stated)	none (no result: HTRA1 inhibitor, DAGLB inhibitor)
COc1ccc(-n2c(SCC(=O)Nc3ccccc3-c3ccccc3)nnc2-c2ccccc2)cc1	none (no result: HTRA1 inhibitor, TCR-CD3 inh, DAGLB inhibitor)
Cn1c(CNc2ccccc2O)nc2ccccc21	mABHD4 FP 31, SIAE primary 19 | mABHD4 conf inactive | SIAE inh conf inactive
CC1=NN(c2ccc(C(=O)O)c(N)c2)C(=O)C1	SIAE primary 18 | SIAE inh conf inactive
COc1ccc(C(=O)C(=NN)c2ccccc2)cc1	none
CC(=O)NC(c1ccco1)c1cc(Cl)c2cccnc2c1O (configuration not stated)	SIAE primary 18 (no result: HTRA1 inhibitor, DAGLB inhibitor) | SIAE inh conf inactive
c1csc(C2=Nn3c(nnc3-c3ccncc3)SC2)c1	SIAE primary 19 | SIAE inh conf inactive
Cc1ccc(C(=O)O)cc1[N+](=O)[O-]	none
Cc1ccccc1CN1CCCCC(NC(=O)c2ccc(F)c(F)c2)C1=O (configuration not stated)	none (no result: HTRA1 inhibitor, TCR-CD3 inh, DAGLB inhibitor)
COc1ccc(S(=O)(=O)N2CCCCCC2)c2ccccc12	none (no result: HTRA1 inhibitor, TCR-CD3 inh, DAGLB inhibitor)
NC(=O)CC(NC(=O)Cc1ccc(Cl)cc1)c1ccc(NC2CCCCC2)c([N+](=O)[O-])c1 (configuration not stated)	SIAE primary 20 | SIAE inh conf inactive
COC(=O)C(Cc1c[nH]c2ccccc12)NC(=O)CNC(C)=O (configuration not stated)	none
O=[N+]([O-])c1cc(/C=N/Nc2nc3ccccc3[nH]2)c(O)cc1O	mABHD4 FP 49, SIAE primary 23 (no result: HTRA1 inhibitor, DAGLB inhibitor) | mABHD4 conf 72 | SIAE inh conf 22
O=C(NC(=S)Nc1cccc2cc(O)ccc12)c1ccco1	none
Cc1ccc(C2CCC3(CCC(=O)N3CCOC(=O)Nc3ccc(F)cc3)CC2)cc1 (configuration not stated)	SIAE primary 18! (no result: HTRA1 inhibitor, TCR-CD3 inh, DAGLB inhibitor) | SIAE inh conf inactive
